Published values pooled from the literature.
Lines come from different studies, so protocols differ.

`Cc1[nH]c(C(=O)Nc2ccc(C(=O)NCC(=O)O)cc2N2CC[C@H](NC(=O)OC(C)(C)C)C2)c(Cl)c1Cl` has an MIC of greater than 32 µg/mL (Klebsiella aerogenes; microbial growth, broth dilution; ATCC13408).
`C=CC(=O)c1cccnc1Nc1cc(C(F)(F)F)ccc1OCc1ccccc1` has a GI50 of 9.65 µM (U-87 MG; cell growth or viability, SRB; 48 h).
The viability of `CC(=NNC(=O)COc1ccc2c(C)c(Cc3ccccc3)c(=O)oc2c1C)c1ccc(Br)cc1` is reported as 49.9% (HCT-116; cell growth or viability, MTT; 6.3 µg/mL).
The EC50 of `COc1cccc(C(=O)COc2nc(C)cc(C)c2C#N)c1` is reported as greater than 64 µM (Leishmania infantum; parasite growth; mouse Macrophage; intracellular, amastigote).
For `O=C(O)c1cn(C2CC2)c2cc(N3CCNCC3)c(F)cc2c1=O`, the MIC was 2 µM (Klebsiella aerogenes; microbial growth; ATCC35029).
`Cl.O=C(O)CNC(=O)c1ccc(NC(=O)c2cc(Br)c(Br)[nH]2)c(N2CCNCC2)c1` has an MIC of greater than 32 µg/mL (Klebsiella aerogenes; microbial growth, broth dilution; ATCC13408).
`Cc1cc(C)nc(SCC(=O)c2cccs2)n1` gave an EC50 of greater than 64 µM (Leishmania infantum; parasite growth; mouse Macrophage; intracellular, amastigote).
`Cl.N[C@H]1CCN(c2cc(C(=O)NCC(=O)O)ccc2NC(=O)c2cc(Br)c(Br)[nH]2)C1` gave an MIC of greater than 32 µg/mL (Klebsiella aerogenes; microbial growth, broth dilution; ATCC13408).
`C=CC(=O)NC1CCN(c2ncc3ncnc(Nc4ccc(Oc5ccc6c(c5)ncn6C)c(C)c4)c3n2)CC1` has an EC50 of 0.22 µM (HCC15; cell growth or viability).
The EC50 of `CNc1ccnc(SCC(=O)c2ccccc2)c1C#N` is reported as greater than 64 µM (Leishmania infantum; parasite growth; mouse Macrophage; intracellular, amastigote).
`Cc1[nH]c(C(=O)Nc2ccc(C(=O)NCC(=O)O)cc2N2CCN(C(=O)OC(C)(C)C)CC2)c(Cl)c1Cl` has an MIC of greater than 32 µg/mL (Klebsiella aerogenes; microbial growth, broth dilution; ATCC13408).
For `O=C(O)c1ccccc1Nc1cccc(C(F)(F)F)c1`, the GI50 was greater than 30 µM (U-87 MG; cell growth or viability, SRB; 48 h).
